This note sets out measurements from PubChem BioAssay.

Activity calls are given as the source filed them.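 How the source made its calls, unless noted: active means calcium signal ratio cut to more than 3 SD under the fully stimulated control mean yet still positive, in both repeats and the primary screen; inactive means the rest.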

For orientation: inhibition means the share of the control response that was lost under treatment.

Chain of Short transient receptor potential channel 4 (Mus musculus) (Q9QUQ5 whole entry, looked up): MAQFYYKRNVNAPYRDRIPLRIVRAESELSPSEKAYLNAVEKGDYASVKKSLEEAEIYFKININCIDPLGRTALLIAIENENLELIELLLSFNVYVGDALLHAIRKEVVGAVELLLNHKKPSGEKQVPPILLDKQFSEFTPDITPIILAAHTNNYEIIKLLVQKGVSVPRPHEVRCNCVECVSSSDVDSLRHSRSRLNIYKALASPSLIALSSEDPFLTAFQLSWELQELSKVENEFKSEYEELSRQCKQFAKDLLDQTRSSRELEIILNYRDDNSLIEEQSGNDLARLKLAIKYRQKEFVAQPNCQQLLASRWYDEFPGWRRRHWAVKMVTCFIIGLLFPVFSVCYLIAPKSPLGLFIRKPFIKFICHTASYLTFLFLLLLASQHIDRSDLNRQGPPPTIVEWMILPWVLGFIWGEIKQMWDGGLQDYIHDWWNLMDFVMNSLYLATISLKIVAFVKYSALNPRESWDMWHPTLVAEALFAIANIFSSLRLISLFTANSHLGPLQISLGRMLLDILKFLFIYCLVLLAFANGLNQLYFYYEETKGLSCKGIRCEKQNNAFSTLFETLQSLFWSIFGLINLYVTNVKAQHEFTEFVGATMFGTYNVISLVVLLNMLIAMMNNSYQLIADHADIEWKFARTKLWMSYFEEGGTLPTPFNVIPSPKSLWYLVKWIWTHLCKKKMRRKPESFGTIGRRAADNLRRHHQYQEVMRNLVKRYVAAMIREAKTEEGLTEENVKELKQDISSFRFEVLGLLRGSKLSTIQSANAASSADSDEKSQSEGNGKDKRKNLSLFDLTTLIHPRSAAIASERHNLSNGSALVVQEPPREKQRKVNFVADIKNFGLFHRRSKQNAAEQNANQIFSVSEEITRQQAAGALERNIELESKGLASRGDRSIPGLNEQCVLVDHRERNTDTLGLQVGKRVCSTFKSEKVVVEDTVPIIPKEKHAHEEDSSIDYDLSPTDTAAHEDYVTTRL

One assay has as its target Short transient receptor potential channel 4 (Mus musculus) (UniProt Q9QUQ5). The assay is described as follows: inhibitors of mouse TRPC4 channel, confirmation, cell-based, Fluo4, HEK293 TRPC4beta/mu-opioid (AID 2636;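 active means calcium signal cut by more than 3 SD below the full-agonist control yet still positive, in both repeats and the earlier primary screen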). As to conditions: DAMGO, Fluo4 calcium flux, at 10 µM; active compounds read high. Summed up: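 test system = TRPC4beta/mu-opioid receptor HEK293 cells | compound dosing = one dose, 10 µM final | times = dye 45 min at room temperature, compound 110 s, submaximal DAMGO 110 s | signal = kinetic fluorescence of Fluo4 calcium-sensitive dye, calcium influx | controls = no-compound wells and DAMGO maximal-stimulus wells | replication = duplicate wells for each compound, averaged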
`Clc1ccc(N=C2SCC3CCCCN23)cc1` (configuration not stated): the result was inactive. For the compound `O=S(=O)(c1ccc(Oc2ccc(Br)cc2)cc1)N1CCOCC1`, the result was inactive. On to `O=S(=O)(Nc1ccc(S(=O)(=O)Nc2cccc3ccccc23)cc1)c1ccccc1`, for which the outcome was inactive. With `COc1ccc(N(C(=O)c2snc(C(N)=O)c2N)C(C(=O)NC2CCCCC2)c2ccc(C)o2)c(OC)c1` (configuration not stated), the outcome was inactive.

Regarding `Cc1ccc(S(=O)(=O)Nc2ccc(N=Nc3ccc(O)cc3)cc2)cc1`, the result was inactive.

In the case of `O=C(c1ccccc1)c1coc2ccc(O)c(CN3CCOCC3)c12`, the result was inactive. `CCOc1ccc(N=CNc2ccc(OCC)cc2)cc1`: the result was inactive.

On to `COCCSc1ccccc1C(=O)N1CCC(Cc2ccccc2)CC1`, for which the outcome was inactive. As to `O=C(c1ccccc1F)N1CCN(c2ccc([N+](=O)[O-])c3cccnc23)CC1`, the outcome was inactive.

Regarding `Cc1ccc(NS(=O)(=O)c2cc(C(=O)N3CCc4ccccc4C3)ccc2Cl)cc1`, the result was inactive. Regarding `CCn1cc(CN2CCC(n3nccc3NC(=O)CCOc3ccccc3)CC2)c(C)n1`, the result was inactive.

For the compound `CCN1CCN(c2ccc(S(=O)(=O)N3CCCCC3)cc2NC(=O)COc2cc(C)ccc2Cl)CC1`, the outcome was inactive. Still for that read-out and setting: to `CN(C)CCCCOc1cccc(Br)c1` belongs “inactive”; to `CC(C)c1ccc(C(C)NCCS(=O)(=O)c2ccc(Br)cc2)cc1` (configuration not stated), “inactive”. Regarding `COc1cc2c(C(=O)N3CCN(C)CC3)c(CSc3ccccc3)n(C)c2cc1Br`, the result was inactive. With `Cc1c(N2C(=O)/C(=C/c3ccccc3)SC2=S)c(=O)n(-c2ccccc2)n1C`, the result was inactive. `Cc1n[nH]c(C)c1Cc1c(F)cccc1Cl`: the inhibition was 94% (active). Take `O=C(Nc1ccc([N+](=O)[O-])cn1)C1CCCCC1`: the outcome was inactive. Turning to `O=c1[nH][nH]c(-c2ccccc2)c1C=Nc1ccc(F)cc1F`, the outcome was inactive. Turning to `COc1ccccc1C1/C(=C(\O)c2ccc3c(c2)OCCO3)C(=O)C(=O)N1Cc1cccnc1` (configuration not stated), the inhibition was 82% (active). As for `CCN(CC)CCSc1nnc2c3ccccc3n(Cc3ccccc3)c2n1`, the outcome was inactive. With `CCCn1c(SCC(=O)N2c3ccccc3Sc3ccccc32)nc2c1c(=O)n(C)c(=O)n2C`, the result was inactive.

The target is the same in the next assay. The assay is described as follows: inhibitors of mouse TRPC4 channel, confirmation, cell-based, second round, Fluo4, HEK293 TRPC4beta/mu-opioid, 1 µM (AID 2637).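 On inhibition: percent of integrated ratio relative to wells lacking test compound.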 As to conditions: Fluo4 calcium flux, DAMGO, at 1 µM; active compounds read high. In a few lines: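 Test system: HEK293 stable line co-expressing TRPC4beta and mu-opioid receptor. Compound dosing: single test compound concentration, 1 µM final. Measured by: Fluo4 calcium fluorescence, kinetic real-time read after baseline. Incubation: Fluo4 loading 45 min, compound exposure 110 s. Probe or stimulus: sequential submaximal then maximal DAMGO stimulation. Controls: ECmax and compound-free wells.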
For orientation: A change in cytosolic calcium serves as a functional read-out for many receptors and channels.
For `COc1cc(/C=C2\C(=N)N3N=C(S(C)(=O)=O)SC3=NC2=O)ccc1OC(=O)c1cccs1`, the result was inactive. `c1ccc(CN2CCN(c3nc4ccccc4s3)CC2)cc1`: the outcome was inactive. Turning to `COc1ccccc1N(C(=O)c1snc(C(N)=O)c1N)C(C(=O)NCc1ccccc1)c1ccc(O)cc1` (configuration not stated), the inhibition was 51% (active). Consider `Cc1ccc(SC(CC(=O)c2ccc(C(C)(C)C)cc2)C(=O)O)cc1` (configuration not stated), for which the outcome was inactive. As to `COc1ccc(C2CC(=O)c3cnc(N4CCN(Cc5ccccc5)CC4)nc3C2)cc1` (configuration not stated), the outcome was inactive.

Consider `CC(=O)Nc1ccc(S(=O)(=O)N2CCN(CCCOc3cc(C)ccc3C)CC2)cc1`, for which the result was inactive. Consider `COc1cc(/C=C/C(=O)OCC(=O)Nc2c(C)n(C)n(-c3ccccc3)c2=O)ccc1OCC#N`, for which the result was inactive. Regarding `Cc1cc2oc(C(=O)N(Cc3ccco3)C3CCS(=O)(=O)C3)cc(=O)c2cc1Cl` (configuration not stated), the outcome was inactive. On to `CCOCCCn1cnc2c(c1=O)c1nc3ccccc3nc1n2-c1ccc(C)cc1`, for which the result was inactive. In the case of `O=C(c1ccccc1F)N1CCN(c2ccc([N+](=O)[O-])cc2-n2cccc2)CC1`, the result was inactive. As for `CN(CC(=O)Nc1ccc(F)cc1)C(=O)COC(=O)c1ccccc1`, the outcome was inactive. Still for that read-out and setting: to `O=C(NC1CC1)c1ccc2c(c1)N(Cc1ccc(Cl)cc1)CCS2` belongs “inactive”. Turning to `O=C(Nc1ccc2c(c1)OCO2)c1cnn2cccnc12`, the result was inactive. Take `CCc1nc2ccccc2n1Cc1ccccc1F`: the result was inactive. Take `CN(Cc1ccco1)C(=O)Cn1ncc2c([nH]c3ccccc32)c1=O`: the result was inactive. `CN1CCN(NC(=O)Nc2cc(Cl)cc(Cl)c2)CC1`: the outcome was inactive. Same read-out and setting: to `Cc1ccc2nc(C(=O)N3CCc4c([nH]c5ccccc45)C3c3ccccn3)cn2c1` (configuration not stated) belongs “inactive”. With `Clc1ccc(N=C2SCC3CCCCN23)cc1` (configuration not stated), the outcome was inactive. Take `O=S(=O)(c1ccc(Oc2ccc(Br)cc2)cc1)N1CCOCC1`: the outcome was inactive.

Take `O=S(=O)(Nc1ccc(S(=O)(=O)Nc2cccc3ccccc23)cc1)c1ccccc1`: the result was inactive. On to `COc1ccc(N(C(=O)c2snc(C(N)=O)c2N)C(C(=O)NC2CCCCC2)c2ccc(C)o2)c(OC)c1` (configuration not stated), for which the outcome was inactive. Consider `Cc1ccc(S(=O)(=O)Nc2ccc(N=Nc3ccc(O)cc3)cc2)cc1`, for which the result was inactive. For the compound `O=C(c1ccccc1)c1coc2ccc(O)c(CN3CCOCC3)c12`, the result was inactive. Turning to `CCOc1ccc(N=CNc2ccc(OCC)cc2)cc1`, the result was inactive.

With `COCCSc1ccccc1C(=O)N1CCC(Cc2ccccc2)CC1`, the result was inactive.
